The EternaBench riboswitch data

System: MS2 coat protein
Assay: apparent Kd, MS2 coat protein; higher = weaker binding; RNA-MaP array; FMN 200 µM where present
How it was run: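 Each design was made on Illumina sequencing-chip clusters by stalled E. coli RNA polymerase and titrated with SNAP-549-labelled MS2 coat protein from 0.7 or 1.5 nM, doubling to 3 µM, in the absence and then the presence of constant ligand. The buffer was 100 mM Tris-HCl pH 7.5, 80 mM KCl, 4 mM MgCl2, BSA, DTT, yeast tRNA and Tween-20. The apparent Kd is the median of filtered per-cluster fits of binding curves, with green signal normalised to red-channel RNA signal and control-cluster median Fmax.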

[1] = designed as: OFF switch for flavin mononucleotide, no ligand
[2] = ligand present: flavin mononucleotide, designed as: OFF switch for flavin mononucleotide
[3] = designed as: ON switch for flavin mononucleotide, no ligand
[4] = ligand present: flavin mononucleotide, designed as: ON switch for flavin mononucleotide

Sequence	apparent Kd [1]	apparent Kd [2]	apparent Kd [3]	apparent Kd [4]
CGUACUGAAGUGAGGAUAUUGUCUCGGAUACGAAACAAGAAGGCACAUGAGGAUCACCCAUGUUGACAGUACGA	15.8 nM	13.1 nM		
UUCAUGUGAGGAUAUAAAAGGAAGGUGGUAUCUAUCAACAAUUAGAAGGCACAUGAGGAUCACCCAUGUCUGAA	67 nM	60.9 nM		
UCCACUGCUGAGAAGGGAUACGUGUGGUUCGCAUCAGGAUAUCGAUACAGUGCAGCAUGAGGACAUGAGGAUCACCCAUGUAUC			43 nM	16.5 nM
GCCAUCGUAUGAGGAUAUGGCACCGAAACGGUGCCAGAAGGCAUGUCAAUCGACAUGAGGAUCACCCAUGUGUUAUCGAUGGCA			305 nM	25.1 nM
ACGUGUCGUGUAGGAUAUGACACAGGAAACUGGUCAGAAGGACAUGAGGAUCACCCAUGUAGAGUGUGUAAGGAUGACGUAUGC	52 nM	199 nM		
AGUUUGUGAGGAUAUCCAAUAUAUGACAUGAGGAUCACCCAUGUUUCCACUCGUACCUCCGGAGAAGGCACUGCGA	21.5 nM	22.9 nM		
UCUCGAUGUGUAGGAUAUCUGAUCACUAUGACAAGAGAAGGGCACAUGAGGAUCACCCAUGUGGAGGACCACUGGUUCAGAUUA	35.8 nM	64.9 nM		
UGACGGAGCUGAGGAUAUAACAUGAGGAUCACCCAUGUAAGUCUCCAGGAAACUGGAGACAAAUGUUAGAAGGCAGCUCCGUCA	39.4 nM	50.7 nM		
AGCUACGUUUCGUAGCAGUGUCAUCGAGAAGGCCUUAUAACAUGAGGAUCACCCAUGUUUGCAUGGGAGGAUAUCGAUGAUACA			20.1 nM	5.63 nM
CGCUCACAUGAGGAUCACCCAUGUCCUAGGAGGUCAGGAUAUAGCUCGCAUGCGUUGAGGCUAGAAGGGACAGCUG			259 nM	74.7 nM
CUGUAGAUAUCAGGAUAUCUAUUUCCUACAUGAGGAUCACCCAUGUAGGUGAUCACCCAAGUAAAGGAGAAGGGAUAUCUAUAG			65 nM	23.2 nM
AGUUGGGUCACAGGAUAUGCGCCGGCAUGCGAAGCAGAAGGGUGACGAGGUUGGGAACAUGAGGAUCACCCAUGUAUCGCAUAA			319 nM	36.5 nM
CCAACCGGCACCGGUUGAACAUGAGGAUCACCCAUGUACUCCAGAAGGCCGCCCAAGAACGGAGUGGAGGAUAUGGAGGUUCUC			15.5 nM	12 nM
CAGGAUAGAGGAUAUACGUAGAUACAGAUUCAUGUAAUCCUACAUGAGGAUCACCCAUGUAGAAGGCUAUCCUG	18 nM	113 nM		
AUACAUGAGGAUCACCCAUGUCGCAGGUUAAGGCCCAAACCGAGAAGGGAUUCGGUCAAGCCUAAUCAGGAUAUCGGUGGAGCC			93.4 nM	62.1 nM
CGUAACUGCAUAGGAUAUUGAUACAUGAGGAUCACCCAUGUUUUUCGGAUUUGUAAUAUACUAAGCAAGAAGGAUGGAGUUACG			8.04 nM	5.66 nM
GUAGCAUACCAAGGAUAUUCAGGGCUUGGAUAGACAUGAGGAUCACCCAUGUGGCGAAAGUCUAGGGAGAAGGUGGUAUGCUAC			16 nM	13.8 nM
GGUGAGAGCAAGGAUAUGCAGAAGUGAGAAAGUGCAGAAGGUGCUACAUGAGGAUCACCCAUGUUGGAUGUGUU	37.1 nM	49.1 nM		
GUCAGCUCGUGAGGAUAUACAAUACUGCUUCGGCAGUGUAUUAAGAUCACAUGAGGAUCACCCAUGUAGAAGGCACGAGCUGAU	7.88 nM	60.4 nM		
UAGAAGUCAGGAUAUGCAUGGCGGGACUUGCGUCGUGGCGUGCAGAAGGGACAUGAGGAUCACCCAUGUGGAGU	179 nM	230 nM		
AAUAUGUUGCAGAAGGUUAUAUUUUUUUAGUACCUCAUUACAUGAGGAUCACCCAUGUAAAUGAUGAAGGAUAUGCAAUAUAUU	19.3 nM	16.4 nM		
UUAAUUAAUUAAUUAUACAUGAGGAUCACCCAUGUAAGUGAUCAGGAUAUCAGCUCGUGUAGAGCUGAGAAGGGAUACAUGUAA			194 nM	102 nM
CAGGUAGACUGAGGAUAUACAUCUCUGGGCAAACCAGAGUAAAAUUCGACAUGAGGAUCACCCAUGUAGAAGGCAGUCUGCCUG	17 nM	24.1 nM		
CGGUGUCAUGUAAGGAUAUCGCAUCCCAGCGGAUACGAGAAGGUACAUGAGGAUCACCCAUGUACGAUAAAAUA	14.3 nM	17.5 nM		
AUGUUACAUGAGGAUCACCCAUGUGAGGAUAUGUGUACCCGUAAAAAAGUGUCGGGCCAUAGAAGGCAUUUGGA	48.4 nM	49.9 nM		
GUAUGACAAAGUCAUACCGCUCUGACAUGAGGAUCACCCAUGUAGGAUAUAUUAAUCAAAGAUUAAUAGAAGGACAUGUUUCUU	35.3 nM	79.3 nM		
CUUUAUCACUAUACAUGAGGAUCACCCAUGUUAUCAUCAUGAGAGGAUAUCGUAUUUGGAUUUUUCGAGAAGGCUCUUUUGUAU			108 nM	77.1 nM
GCUGGACGAGGAUAUGCAAUCGUGCUUCGGCACGUAAGAUCACAUGAGGAUCACCCAUGUAGAAGGUGUCCAGC	17.9 nM	30.2 nM		

Sequence	apparent Kd [1]	apparent Kd [2]	apparent Kd [3]	apparent Kd [4]
UUAAAUCAUGUAGGAUAUGCAUGGCGAAGCUACGCAGAAGGACAUGAGGAUCACCCAUGUGCUAGCGACAGAGUACUGUUGCAA	62.7 nM	363 nM		
CGCUCAUUAUAUAAGGAAAGAAUCAGAAGGCGUUACAUGAGGAUCACCCAUGUUUUGUAUAGUAACGAGGAUAUGAUAUGAGCG	18.6 nM	16 nM		
AACGCGUCAGGAUAUGCCAUAAAUUACCUAGUACGACCAUAGCAGAAGGGACAUGAGGAUCACCCAUGUGGGUA	92 nM	67.6 nM		
UUGUUUGUAGUGAGGAUAUCGUUGAGGAAGAGGAUCGAGAAGGCACAUGAGGAUCACCCAUGUUAGAUGUGGUU	170 nM	198 nM		
AUCAGCUCGUCAGGAUAUACGUCACUGCGUCAGCAGUGUGGUAAAAUCACAUGAGGAUCACCCAUGUAGAAGGGACGAGCUGAU	6.18 nM	14.4 nM		
UGAAAUCAUGUAGGAUAUGCAUGGCGAAGCUACGCAGAAGGACAUGAGGAUCACCCAUGUUAUAGCUACCCAGUUCGGUGGCAC	46 nM	136 nM		
GUAAAGUGAGGAUAUGGUAAUUUAAUUAUUAAUUAAUUAAUCCAGAAGGCACAUGAGGAUCACCCAUGUAAAGG	39.6 nM	74.6 nM		
AAGAAGUCAGGAUAUCCAUGGCGGCACUUGCGUGGUGGCGUGGAGAAGGGACAUGAGGAUCACCCAUGUAAAGA	51.4 nM	35.8 nM		
GUCGUGUGAGGAUAUGGAUAGAAGAAGUGAAAGUAAGCGACCUAGAAGGCACAUGAGGAUCACCCAUGUAUGUG	45.3 nM	75.6 nM		
CAUGUCCUCACAGGAUAUGCAAUGUAUUUCAUUGCAGAAGGGUGAACACAUGAGGAUCACCCAUGUGGACAUGAUAUAUUUAAU			521 nM	69.5 nM
GUCCUCUCUGAGGAUAUUAUCUGGUUCGAUUGAUAAGAAGGCAGUACAUGAGGAUCACCCAUGUGGGUCGUCUG	31 nM	83.7 nM		
UUAGCAUACCGAGGAUAUUCAUAUAAUAAAUAAACAUGAGGAUCACCCAUGUGGCGAAAGCCUAGGGAGAAGGCGGAAUGCUAC			206 nM	26.5 nM
AAUCUGUCGGUAGGAUAUCAGUUUGGAGAGCCGACAUGAGGAUCACCCAUGUACAGAAUCAAGGGUGAGAAGGACCGGGUAGUU			90.7 nM	78.6 nM
GCCAUCGCAUGAGGAUAUGCUCCGGUUUCCGGAGCAGAAGGCAUGUAAUAAAACAUGAGGAUCACCCAUGUAGUUAAGAUGGCA			7.94 nM	6 nM
ACGGCAAUCAGAGGAUAUGGUUACAUGAGGAUCACCCAUGUCAAGGGUCUAAUUAGGUAUAACUACCAGAAGGCUGAAGGCCUA	56.1 nM	94.8 nM		
UGGUACUAGGGAGGAUAUGGGAAGAUACAUGAGGAUCACCCAUGUUUAAGAAUGCCGACAGGCAACUAGAAGGCCCUAGUACCU			414 nM	20.2 nM
GUAGCAUACCGAGGAUAUUCAUACCGGAAACGGACAUGAGGAUCACCCAUGUUACGAAAGUAUUGGGAGAAGGCGGAAUGCUAC			135 nM	22.6 nM
AACAGUACAGGAUAUACAUGAGGAUCACCCAUGUGAGCGUUAAGUGCCGUAGCACAAAGUAGAAGGGUACUGGA	29.9 nM	92.5 nM		
GGGCUCGGAGGAUAUACAAUGGGCCCGGGAAACCGGGCCCUACAUGAGGAUCACCCAUGUAGAAGGUCGGGCUC	16.4 nM	24.8 nM		
GAUUCACAUGAGGAUCACCCAUGUCGUUAUAUGGGAGGAUAUACGUGGACCGUAGUCCGCGUAGAAGGCCUAAUUG			378 nM	81.2 nM
GUGCCUUGGGAGAAGGCAGCAUGCAAAGCAUUCUGAGGAUAUUCAUACCGGAAACGGACAUGAGGAUCACCCAUGUGGCACAAA			1470 nM	72.1 nM
AGACUGAAGCAAGGAUAUUGUAAGGUUAAUGUACAAGAAGGUGCUGUUUAUGUCUCUUAACAUGAGGAUCACCCAUGUUUUGAA			19.1 nM	19.2 nM
GCGAUUUAGUAGAAGGUACGAUAUAUAUCAUUGUAAGGAUAUACUUACAUGAGGAUCACCCAUGUUAAGGGUUAUAAUAAUCGC			195 nM	134 nM
GGUUGGCGAGGAUAUACAUGAGGAUCACCCAUGUGAGAGAUACUAGUGAGGUCGAUUGGUAGAAGGCGCUGACA	108 nM	58.6 nM		
GUGCUCGUGUGAGGAUAUGCUGCCGGGUCGGCUGCAGAAGGUACUAUUAUACAUGAGGAUCACCCAUGUCGCUUUUCUCCGGUG			45.6 nM	44.9 nM
UGGUACUAGGGAGGAUAUGGGAAGAUACAUGAGGAUCACCCAUGUUUAAGAAUGCCGAGAGGCAACUAGAAGGCCCUAGUGCCU			432 nM	19.2 nM
GUUACAUGAGGAUCACCCAUGUAUGUGUGGGAGUAAGUGUCUUAGGAUAUCUAUUAUUUAAAUUAAGAGAAGGAAGAUUGUUGU			123 nM	137 nM
